# Measurements gathered from unrelated publications.
# Lines come from different studies, so protocols differ.
# Target: Calcium/calmodulin-dependent protein kinase type II subunit beta (CAMK2B, Homo sapiens, UniProt Q13554)
SMILES,test,setting,remaining binding [%]
O=C(NCC1CCOCC1)c1n[nH]cc1NC(=O)c1c(F)cccc1F,"binding, competition with immobilised ligand",1 µM,75
C[C@@H](c1ccc(-n2cnc3c(N)ncnc32)cc1)N1CCc2nn(C)c(Cc3ccccc3)c2C1=O,"binding, competition with immobilised ligand",0.1 µM,98
COc1ncc2cc3ccccc3nc2c1C#N,"cell-free assay, competition with immobilised ligand",5 µM,87
CN([C@@H]1CCc2c(CC(=O)O)c3cc(S(C)(=O)=O)ccc3n2C1)S(=O)(=O)c1ccc(F)cc1,"cell-free assay, competition with immobilised ligand",1 µM,100
O=C(c1ccc(Nc2ncc(Cl)c(-c3cc4ccccc4s3)n2)cc1)N1CCC(N2CCCC2)CC1,"binding, competition with immobilised ligand",1 µM,83
C=CC(=O)N1CCC(C(=O)NCC(=O)N2CCN(c3nc(-c4cnc(N)nc4C(F)F)nc(N4CCOCC4)n3)CC2)CC1,"binding, competition with immobilised ligand",1 µM,100
CN(C)c1nccc(-c2cnc3ncccn23)n1,binding,1 µM,89
Cn1nc(C(=O)NCc2ccc(C(=O)O)cc2)cc1-c1ccc2[nH]ccc2c1,"cell-free assay, competition with immobilised ligand",0.1 µM,91
CNC(=O)[C@@H]1CC[C@@H](n2c(-c3ccc4cnccc4c3)nc3ccc(C(=O)NCc4cccc(C(N)=O)c4)cc32)C1,"binding, competition with immobilised ligand",1 µM,100
CN(C)c1nccc(-c2cnn3ncccc23)n1,binding,1 µM,65
CCN1CCN(Cc2ccc(C(=O)Nc3ccc(C)c(Oc4ccc5c(c4)CC(=O)N5)c3)cc2C(F)(F)F)CC1,"binding, competition with immobilised ligand",1 µM,100
C[C@H](NC(=O)c1cnc2n1[C@](C)(Cc1ccc(C#N)cc1)C(=O)N2c1cc(Cl)c(F)c(Cl)c1)C(=O)NC1(c2ccccn2)CC1,"cell-free assay, competition with immobilised ligand",1 µM,100
F[C@@H]1CCN(c2nccc(-c3cnn4ncccc34)n2)C1,binding,1 µM,100
Cc1cc(NC(=O)c2cccc(S(F)(F)(F)(F)F)c2)cc(-n2ccn3nc(-c4cccnc4)cc23)c1,"cell-free assay, competition with immobilised ligand",1 µM,100
O=C(c1ccc(Nc2ncc(Cl)c(-c3ccc(Cl)s3)n2)cc1)N1CCC(N2CCCC2)CC1,"binding, competition with immobilised ligand",1 µM,87
C[C@H]1CCN(c2nccc(-c3cnn4ncccc34)n2)C1,binding,1 µM,80
CN(c1ccnc(CNc2nc(Nc3ccc4c(c3)CC(=O)N4)ncc2C(F)(F)F)n1)S(C)(=O)=O,"cell-free assay, competition with immobilised ligand",1 µM,86
N[C@H]1CCN(c2nccc(-c3cnn4ncccc34)n2)C1,binding,1 µM,100
O=C(c1ccc(Nc2nccc(-c3cc4ccccc4s3)n2)cc1)N1CCC(N2CCCC2)CC1,"binding, competition with immobilised ligand",1 µM,100
CO[C@H]1CC[C@H](CNc2ccc(S(=O)(=O)NC(=O)c3ccc(N4CCN(CC5=C(c6ccc(Cl)cc6)CC(C)(C)CC5)CC4)cc3Oc3cnc4[nH]ccc4c3)cc2[N+](=O)[O-])CC1,"cell-free assay, competition with immobilised ligand",1 µM,80
CN(CCCC(F)(F)F)c1nccc(-c2cnn3ncccc23)n1,binding,1 µM,100
